Test results taken from PMC8542630 (Cell chemical biology, 2021).
Read-outs that look alike come from different tables or passages of the source. One block for each molecule: values may come before it.

What was measured:
Hs-dynein 1 [1] = target: T1, Hs-dynein 1 (Homo sapiens, UniProt Q14204); assay: Radioactive ATPase assay, basal ATPase activity of Hs-dynein 1; type: biochemical; details: for Inhibition of Hs-dynein 1 basal ATPase activity (in words): compounds tested at 20 μM, 1 mM MgATP, no microtubules, n=2
Outline: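 Hs-dynein 1 motor construct (N-terminal His6, aa 1320–4646) at 30 nM, without microtubules. Radioactive ATPase reaction ran for 45 min with test compound. Percent inhibition was obtained by normalising the ATPase rate with compound to DMSO control.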

GFP-Sc-Dyn [2] = target: T2, GFP-Sc-Dyn (Saccharomyces cerevisiae, UniProt P36022); assay: Microtubule gliding assay; type: biochemical, S. cerevisiae; details: 25 μM compound
Sc-Dyn-lyso [3] = target: T3, Sc-Dyn-lyso (Saccharomyces cerevisiae, UniProt P36022); assay: Microscale thermophoresis; type: binding, S. cerevisiae; details: n=2, negative control
T3 sequence (P36022 1758-2992 limits assumed): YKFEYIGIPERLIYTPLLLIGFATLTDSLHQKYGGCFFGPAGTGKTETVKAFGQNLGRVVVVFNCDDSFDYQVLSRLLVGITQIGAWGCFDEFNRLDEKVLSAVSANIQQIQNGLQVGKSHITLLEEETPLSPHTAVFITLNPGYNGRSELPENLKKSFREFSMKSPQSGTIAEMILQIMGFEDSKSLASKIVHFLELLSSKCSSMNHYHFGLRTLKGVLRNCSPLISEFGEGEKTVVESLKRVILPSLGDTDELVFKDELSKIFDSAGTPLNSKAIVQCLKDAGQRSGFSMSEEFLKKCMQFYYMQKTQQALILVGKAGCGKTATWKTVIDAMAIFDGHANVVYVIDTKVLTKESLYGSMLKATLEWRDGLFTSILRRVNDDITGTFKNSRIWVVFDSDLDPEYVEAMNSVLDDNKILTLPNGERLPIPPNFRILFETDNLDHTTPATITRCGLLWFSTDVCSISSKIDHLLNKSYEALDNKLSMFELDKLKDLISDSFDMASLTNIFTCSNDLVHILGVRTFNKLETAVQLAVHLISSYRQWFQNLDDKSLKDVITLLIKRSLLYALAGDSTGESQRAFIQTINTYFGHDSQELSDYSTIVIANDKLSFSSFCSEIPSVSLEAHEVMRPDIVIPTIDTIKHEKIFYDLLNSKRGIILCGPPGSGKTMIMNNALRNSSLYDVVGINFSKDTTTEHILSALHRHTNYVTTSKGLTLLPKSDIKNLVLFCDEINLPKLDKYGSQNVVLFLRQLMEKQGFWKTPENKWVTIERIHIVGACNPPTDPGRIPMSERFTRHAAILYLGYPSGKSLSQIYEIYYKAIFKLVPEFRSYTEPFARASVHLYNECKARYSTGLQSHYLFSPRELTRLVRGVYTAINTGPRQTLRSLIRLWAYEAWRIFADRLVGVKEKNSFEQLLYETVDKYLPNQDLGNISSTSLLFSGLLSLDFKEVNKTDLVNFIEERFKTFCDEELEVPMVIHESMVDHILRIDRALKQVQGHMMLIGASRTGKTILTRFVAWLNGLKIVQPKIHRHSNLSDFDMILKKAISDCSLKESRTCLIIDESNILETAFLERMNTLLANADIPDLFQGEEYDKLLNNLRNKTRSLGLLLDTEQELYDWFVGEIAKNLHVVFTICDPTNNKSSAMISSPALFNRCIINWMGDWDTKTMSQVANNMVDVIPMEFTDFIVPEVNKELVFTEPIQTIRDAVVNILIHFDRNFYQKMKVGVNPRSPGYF
T3 sequence (P36022 3301-4092 limits assumed): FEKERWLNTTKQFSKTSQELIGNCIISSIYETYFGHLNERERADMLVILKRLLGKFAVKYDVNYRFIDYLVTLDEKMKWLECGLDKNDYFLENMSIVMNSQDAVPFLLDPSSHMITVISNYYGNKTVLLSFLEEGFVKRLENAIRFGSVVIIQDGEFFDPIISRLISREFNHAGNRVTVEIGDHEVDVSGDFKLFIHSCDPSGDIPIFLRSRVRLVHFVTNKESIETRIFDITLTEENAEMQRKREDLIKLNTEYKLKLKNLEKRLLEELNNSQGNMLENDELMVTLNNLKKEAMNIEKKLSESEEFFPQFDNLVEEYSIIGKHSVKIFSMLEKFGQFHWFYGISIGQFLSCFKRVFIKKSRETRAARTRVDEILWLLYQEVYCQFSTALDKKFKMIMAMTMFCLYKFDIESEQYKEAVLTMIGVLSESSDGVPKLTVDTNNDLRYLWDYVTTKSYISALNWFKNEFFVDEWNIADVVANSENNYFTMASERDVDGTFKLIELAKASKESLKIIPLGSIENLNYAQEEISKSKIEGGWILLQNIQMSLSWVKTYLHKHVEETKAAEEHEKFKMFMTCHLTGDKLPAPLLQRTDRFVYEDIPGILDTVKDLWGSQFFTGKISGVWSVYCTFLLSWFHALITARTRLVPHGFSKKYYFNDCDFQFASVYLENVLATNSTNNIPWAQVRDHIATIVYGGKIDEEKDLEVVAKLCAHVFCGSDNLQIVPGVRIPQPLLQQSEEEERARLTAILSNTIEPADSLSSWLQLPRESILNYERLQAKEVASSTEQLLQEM

GFP-Sc-Dyn [4] = target: T2, GFP-Sc-Dyn; assay: Microscale thermophoresis; type: binding, S. cerevisiae
Sc-DynGST = Sc-DynGST (Saccharomyces cerevisiae, UniProt P36022); assay: Single-molecule motility assay; type: biochemical, S. cerevisiae; details: single-molecule
[5] = target: GFP-Sc-Dyn V2391S/M2732S (AAA3_V-S/AAA4_M-S) (Saccharomyces cerevisiae, UniProt P36022, M2732S/V2391S); assay: Microscale thermophoresis; type: binding; details: read-out: EC50, AMPPNP binding to AAA3_V-S/AAA4_M-S (MST); mean ± 95% CI, n=3
Mm-VCP/p97 = Mm-VCP/p97 (Mus musculus, UniProt Q01853); assay: NADH-coupled steady-state ATPase assay, Mm-VCP/p97; type: biochemical, M. musculus; details: 20 μM, 1 mM MgATP
Sc-Dyn-lyso [6] = target: Sc-Dyn-lyso (Saccharomyces cerevisiae, UniProt P36022); assay: NADH-coupled steady-state ATPase assay, Sc-Dyn-lyso; type: biochemical, S. cerevisiae
Outline: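 Ten-dose DMSO serial dilution of test compound (stock top 4 mM) was preincubated 10 min at RT. MgATP (10 mM stock) started the reaction, and NADH fluorescence slopes were converted via an ADP standard curve.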

GFP-Sc-Dyn [7] = target: T2, GFP-Sc-Dyn; assay: NADH-coupled steady-state ATPase assay, GFP-Sc-Dyn basal ATPase; type: biochemical, S. cerevisiae
Hs-FIGL1 = target: T4, Hs-FIGL1 (Homo sapiens, UniProt Q6PIW4); assay: NADH-coupled steady-state ATPase assay, Hs-FIGL1; type: biochemical, H. sapiens; details: read-out: Inhibition of ATPase activity, Hs-FIGL1
T4 sequence (Q6PIW4 288-674): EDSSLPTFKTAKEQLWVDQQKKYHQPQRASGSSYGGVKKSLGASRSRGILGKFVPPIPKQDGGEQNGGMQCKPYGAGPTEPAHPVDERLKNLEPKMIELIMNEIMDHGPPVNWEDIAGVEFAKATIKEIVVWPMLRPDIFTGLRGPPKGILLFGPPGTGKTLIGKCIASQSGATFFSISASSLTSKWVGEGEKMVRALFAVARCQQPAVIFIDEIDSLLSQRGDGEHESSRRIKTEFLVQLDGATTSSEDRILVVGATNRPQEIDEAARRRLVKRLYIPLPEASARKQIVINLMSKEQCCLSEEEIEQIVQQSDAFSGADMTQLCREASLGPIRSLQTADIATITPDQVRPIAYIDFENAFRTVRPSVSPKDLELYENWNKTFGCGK
Outline: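 Recombinant Hs-FIGL1 (50 nM; E. coli-expressed) in 25 mM Na-MES pH 6.5, 70 mM KOAc, 20 mM (NH4)2SO4, 5 mM Mg(OAc)2, 1 mM TCEP, 0.01% Triton X-100, with NADH/PEP/pyruvate kinase/lactate dehydrogenase coupling system. Protein preincubated 10 min at RT with test compound, then MgATP added. NADH fluorescence (ex 340, em 440 nm) slope converted to ATPase rate with an ADP standard curve.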

Hs-dynein 1 [8] = target: T1, Hs-dynein 1; assay: Radioactive ATPase assay, microtubule-stimulated ATPase activity of Hs-dynein 1; type: biochemical
Outline: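 Radioactive ATPase assay with Hs-dynein 1 (His6, aa 1320–4646; 30 nM) in the presence of microtubules. Reaction time was 45 min, and rates with test compound were normalised to DMSO control.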

Xl-katanin = Xl-katanin (Xenopus laevis, UniProt Q9PUL2); assay: NADH-coupled steady-state ATPase assay, Xl-katanin; type: biochemical, X. laevis; details: 20 μM, 1 mM MgATP
Outline: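 Recombinant Xl-katanin (50 nM; E. coli, MBP-trap, MonoQ and gel filtration) in 25 mM K-HEPES pH 7.5, 70 mM KCl, 20 mM (NH4)2SO4, 5 mM MgCl2, 2.5 mM DTT, 0.01% Triton X-100 plus NADH-coupled regeneration mix. After 10 min RT preincubation with test compound, MgATP started the reaction. The fluorescence decrease rate (340/440 nm) was converted to ATPase rate using an ADP standard curve.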

Dm-spastin = Dm-spastin (Drosophila melanogaster, UniProt Q8I0P1, DEL311-372); assay: NADH-coupled steady-state ATPase assay, Dm-spastin; type: biochemical, D. melanogaster; details: 20 μM, 1 mM MgATP
Hs-dynein 1 [9] = target: T1, Hs-dynein 1; details: ref Steinman et al., 2017; cited from earlier work
Hs-dynein 1 [10] = target: T1, Hs-dynein 1; details: read-out: IC50, inhibition of Hs-dynein 1; ref Steinman et al., 2017; cited from earlier work

Sequence of Sc-DynGST (P36022 1219-4092 limits assumed): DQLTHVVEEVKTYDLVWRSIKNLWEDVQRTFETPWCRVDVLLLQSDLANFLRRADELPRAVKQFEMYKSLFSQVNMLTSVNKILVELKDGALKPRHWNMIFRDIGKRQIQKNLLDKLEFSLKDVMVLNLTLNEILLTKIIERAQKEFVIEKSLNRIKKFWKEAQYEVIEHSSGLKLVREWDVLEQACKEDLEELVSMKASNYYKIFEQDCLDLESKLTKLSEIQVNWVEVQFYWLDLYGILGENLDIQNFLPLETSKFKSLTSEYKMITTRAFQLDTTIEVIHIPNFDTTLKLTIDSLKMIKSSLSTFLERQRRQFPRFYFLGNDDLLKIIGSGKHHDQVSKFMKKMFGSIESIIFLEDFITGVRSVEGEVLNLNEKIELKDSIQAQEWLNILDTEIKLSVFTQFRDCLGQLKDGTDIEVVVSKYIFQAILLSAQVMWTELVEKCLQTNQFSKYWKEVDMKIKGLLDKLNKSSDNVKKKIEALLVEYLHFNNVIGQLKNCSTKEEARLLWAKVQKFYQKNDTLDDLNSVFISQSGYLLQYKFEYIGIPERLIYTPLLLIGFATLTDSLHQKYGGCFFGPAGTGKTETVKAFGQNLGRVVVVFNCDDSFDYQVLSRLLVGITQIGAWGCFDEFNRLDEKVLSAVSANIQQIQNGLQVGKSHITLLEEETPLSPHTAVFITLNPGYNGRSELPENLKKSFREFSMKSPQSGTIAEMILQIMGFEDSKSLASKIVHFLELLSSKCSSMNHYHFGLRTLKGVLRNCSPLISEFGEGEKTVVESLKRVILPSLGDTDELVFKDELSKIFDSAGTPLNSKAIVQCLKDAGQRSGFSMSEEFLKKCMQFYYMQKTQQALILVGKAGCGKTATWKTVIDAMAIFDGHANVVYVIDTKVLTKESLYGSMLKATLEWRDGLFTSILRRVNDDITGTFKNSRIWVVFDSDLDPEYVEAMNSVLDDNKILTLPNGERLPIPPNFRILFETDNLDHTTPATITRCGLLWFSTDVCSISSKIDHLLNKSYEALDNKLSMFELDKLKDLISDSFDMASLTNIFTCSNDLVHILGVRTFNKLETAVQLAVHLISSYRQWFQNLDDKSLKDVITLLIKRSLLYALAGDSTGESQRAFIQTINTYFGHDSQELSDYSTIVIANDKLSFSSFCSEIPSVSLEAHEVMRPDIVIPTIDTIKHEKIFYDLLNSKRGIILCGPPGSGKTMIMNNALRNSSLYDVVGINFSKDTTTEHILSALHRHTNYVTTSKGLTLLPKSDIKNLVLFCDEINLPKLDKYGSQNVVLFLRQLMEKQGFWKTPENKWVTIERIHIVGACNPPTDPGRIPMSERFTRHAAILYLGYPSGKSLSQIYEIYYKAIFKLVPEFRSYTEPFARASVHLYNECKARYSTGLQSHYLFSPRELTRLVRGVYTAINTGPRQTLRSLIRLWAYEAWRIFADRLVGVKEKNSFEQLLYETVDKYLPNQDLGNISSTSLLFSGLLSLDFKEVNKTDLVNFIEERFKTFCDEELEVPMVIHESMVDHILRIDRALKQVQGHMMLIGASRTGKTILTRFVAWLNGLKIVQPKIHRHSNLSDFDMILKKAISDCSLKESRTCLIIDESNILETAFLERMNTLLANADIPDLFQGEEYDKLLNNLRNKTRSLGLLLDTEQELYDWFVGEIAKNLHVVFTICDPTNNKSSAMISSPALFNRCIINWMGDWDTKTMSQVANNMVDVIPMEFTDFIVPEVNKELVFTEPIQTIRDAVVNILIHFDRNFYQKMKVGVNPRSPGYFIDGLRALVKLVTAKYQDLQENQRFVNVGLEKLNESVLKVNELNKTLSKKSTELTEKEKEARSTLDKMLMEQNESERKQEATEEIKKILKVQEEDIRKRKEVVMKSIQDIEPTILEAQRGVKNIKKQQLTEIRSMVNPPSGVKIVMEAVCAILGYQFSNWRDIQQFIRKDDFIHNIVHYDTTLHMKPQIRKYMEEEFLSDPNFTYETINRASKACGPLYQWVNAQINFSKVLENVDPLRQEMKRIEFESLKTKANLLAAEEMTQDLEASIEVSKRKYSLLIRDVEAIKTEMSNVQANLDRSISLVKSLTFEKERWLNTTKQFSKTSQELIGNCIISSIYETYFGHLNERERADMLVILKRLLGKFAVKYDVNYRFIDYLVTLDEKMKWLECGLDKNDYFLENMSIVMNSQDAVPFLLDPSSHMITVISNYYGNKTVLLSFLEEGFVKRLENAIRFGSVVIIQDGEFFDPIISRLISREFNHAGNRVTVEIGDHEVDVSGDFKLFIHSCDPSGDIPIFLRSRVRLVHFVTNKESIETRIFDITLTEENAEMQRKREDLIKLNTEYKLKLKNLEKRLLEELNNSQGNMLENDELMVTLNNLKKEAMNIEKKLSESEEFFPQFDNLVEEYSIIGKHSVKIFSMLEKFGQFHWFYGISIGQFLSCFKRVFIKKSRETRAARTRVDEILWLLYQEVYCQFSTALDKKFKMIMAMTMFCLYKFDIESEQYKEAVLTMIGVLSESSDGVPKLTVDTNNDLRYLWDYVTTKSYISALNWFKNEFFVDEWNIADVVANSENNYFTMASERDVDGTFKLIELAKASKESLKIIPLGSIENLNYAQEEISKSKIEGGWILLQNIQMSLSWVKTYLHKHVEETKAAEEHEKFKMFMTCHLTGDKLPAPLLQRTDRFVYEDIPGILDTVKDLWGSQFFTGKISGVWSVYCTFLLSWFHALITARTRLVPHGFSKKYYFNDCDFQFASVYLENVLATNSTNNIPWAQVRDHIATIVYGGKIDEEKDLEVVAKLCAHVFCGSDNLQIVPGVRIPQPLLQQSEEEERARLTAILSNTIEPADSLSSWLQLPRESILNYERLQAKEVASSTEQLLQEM
T2 sequence (P36022 1219-4092): as the sequence (P36022 1219-4092 limits assumed) above
Sequence of Mm-VCP/p97 (Q01853 whole entry): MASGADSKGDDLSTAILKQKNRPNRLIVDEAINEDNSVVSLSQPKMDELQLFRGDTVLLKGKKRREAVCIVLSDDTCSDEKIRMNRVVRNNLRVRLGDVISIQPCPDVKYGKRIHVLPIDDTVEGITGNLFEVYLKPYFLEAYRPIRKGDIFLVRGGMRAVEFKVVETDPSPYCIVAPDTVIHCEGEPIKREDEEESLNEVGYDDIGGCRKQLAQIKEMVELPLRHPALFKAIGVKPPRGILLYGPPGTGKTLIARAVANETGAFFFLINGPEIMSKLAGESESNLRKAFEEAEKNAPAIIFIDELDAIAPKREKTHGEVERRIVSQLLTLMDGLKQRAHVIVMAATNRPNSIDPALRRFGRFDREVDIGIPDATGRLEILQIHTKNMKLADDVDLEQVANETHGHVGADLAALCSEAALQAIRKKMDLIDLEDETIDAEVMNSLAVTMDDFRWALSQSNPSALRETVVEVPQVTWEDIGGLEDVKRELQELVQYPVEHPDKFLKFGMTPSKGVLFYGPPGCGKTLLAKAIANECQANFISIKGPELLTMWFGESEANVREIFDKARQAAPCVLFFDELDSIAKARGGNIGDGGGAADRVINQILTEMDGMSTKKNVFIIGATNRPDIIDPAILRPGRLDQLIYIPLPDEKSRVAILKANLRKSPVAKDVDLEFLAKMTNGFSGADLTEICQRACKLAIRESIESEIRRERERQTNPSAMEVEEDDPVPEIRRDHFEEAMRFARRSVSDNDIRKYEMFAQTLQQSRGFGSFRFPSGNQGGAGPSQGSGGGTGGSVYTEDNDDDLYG
Sequence of Xl-katanin (Q9PUL2 whole entry): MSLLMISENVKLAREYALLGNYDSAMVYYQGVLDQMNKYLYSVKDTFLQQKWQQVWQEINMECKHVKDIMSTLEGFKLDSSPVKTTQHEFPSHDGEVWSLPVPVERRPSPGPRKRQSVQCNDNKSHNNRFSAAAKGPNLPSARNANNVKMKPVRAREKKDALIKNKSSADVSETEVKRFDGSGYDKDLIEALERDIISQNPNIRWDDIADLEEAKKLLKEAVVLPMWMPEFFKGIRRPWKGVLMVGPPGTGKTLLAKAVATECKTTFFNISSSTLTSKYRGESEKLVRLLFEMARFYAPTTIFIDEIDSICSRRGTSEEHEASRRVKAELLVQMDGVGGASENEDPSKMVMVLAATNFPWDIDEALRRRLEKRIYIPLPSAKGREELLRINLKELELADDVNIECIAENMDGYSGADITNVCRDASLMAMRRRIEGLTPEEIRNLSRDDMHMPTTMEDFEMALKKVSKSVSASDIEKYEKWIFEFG
Sequence of GFP-Sc-Dyn V2391S/M2732S (AAA3_V-S/AAA4_M-S) (P36022 1219-4092 V2391S/M2732S): as the sequence (P36022 1219-4092 limits assumed) above, with V1173S, M1514S counted along it

SMILES: COc1c[nH]c2c(C#N)c(C3(c4ccc(Cl)cc4)CC3)nn2c1=O [compound 6, 2-[1-(4-chlorophenyl)cyclopropyl]-6-methoxy-7-oxo-4H-pyrazolo[1,5-a]pyrimidine-3-carbonitrile]
Inhibition of Hs-dynein 1 basal ATPase activity (in words) (Hs-dynein 1 [1]): does not inhibit
Effect on microtubule gliding (in words) (GFP-Sc-Dyn [2]): comparable to DMSO
Microtubule gliding velocity, 30 minutes after treatment (GFP-Sc-Dyn [2]; 1% DMSO, 1 mM Mg-ATP, mean ± SD): 66 ± 21
Binding to Sc-Dyn-lyso (MST, in words) (Sc-Dyn-lyso [3]): did not bind
Binding to GFP-Sc-Dyn (MST, in words) (GFP-Sc-Dyn [4]; control compound): could not detect binding
Effect on landing rate (in words) (Sc-DynGST): not sensitive
Effect on dynein processivity (run length) (in words) (Sc-DynGST; 0-50 μM compound): not sensitive
Effect on dynein velocity (in words) (Sc-DynGST; 0-50 μM compound): not sensitive

Inhibition of Hs-dynein 1 basal ATPase activity (in words) (Hs-dynein 1 [1]): less active
SMILES: COc1cccc(Oc2c[nH]c3c(C#N)c(C4(c5ccc(Cl)cc5)CC4)nn3c2=O)c1 [compound 16, 2-[1-(4-chlorophenyl)cyclopropyl]-6-(3-methoxyphenoxy)-7-oxo-4H-pyrazolo[1,5-a]pyrimidine-3-carbonitrile]

Inhibition of Hs-dynein 1 basal ATPase activity (in words) (Hs-dynein 1 [1]): less active
SMILES: N#Cc1c(C2(c3ccc(Cl)cc3)CC2)nn2c(=O)c(Oc3ccc(Cl)cc3)c[nH]c12 [compound 17, 6-(4-chlorophenoxy)-2-(1-(4-chlorophenyl)cyclopropyl)-7-oxo-4,7-dihydropyrazolo[1,5-a]pyrimidine-3-carbonitrile]

SMILES: Nc1ncnc2c1ncn2[C@@H]1O[C@H](COP(=O)(O)OP(=O)(O)NP(=O)(O)O)[C@@H](O)[C@H]1O [AMPPNP, adenylyl imidodiphosphate, reference compound]
EC50 [5]: 180 ± 78 µM
EC50 (GFP-Sc-Dyn [4]; read-out: EC50, AMPPNP binding to GFP-Sc-Dyn (MST), mean ± 95% CI, n=3, 60% MST power): 25 ± 20 µM

SMILES: N#Cc1c(C2(c3ccc(Cl)cc3)CC2)nn2c(=O)c(Oc3cccc(Cl)c3)c[nH]c12 [compound 19, 6-(3-chlorophenoxy)-2-[1-(4-chlorophenyl)cyclopropyl]-7-oxo-4H-pyrazolo[1,5-a]pyrimidine-3-carbonitrile]
IC50 (Hs-dynein 1 [1]): 17 ± 2.3 µM
Inhibition of Hs-dynein 1 basal ATPase activity (in words) (Hs-dynein 1 [1]): most active
Reduction of ATPase activity, Mm-VCP (Mm-VCP/p97): < 25%
IC50 (Sc-Dyn-lyso [6]): 14 ± 4.9 µM
IC50 (GFP-Sc-Dyn [7]): 10 ± 1.2 µM
inhibition at 20 µM (Hs-FIGL1): ~85%
IC50 (Hs-dynein 1 [8]): ~30 µM
Reduction of ATPase activity, Xl-katanin (Xl-katanin): < 25%
Reduction of ATPase activity, Dm-spastin (Dm-spastin): < 25%

Inhibition of Hs-dynein 1 basal ATPase activity (in words) (Hs-dynein 1 [1]): less active
SMILES: N#Cc1c(C2(c3ccc(Cl)cc3)CC2)nn2c(=O)c(Oc3ccccc3Cl)c[nH]c12 [compound 13, 6-(2-chlorophenoxy)-2-[1-(4-chlorophenyl)cyclopropyl]-7-oxo-4H-pyrazolo[1,5-a]pyrimidine-3-carbonitrile]

SMILES: N#CC(=C(O)c1ccc(Cl)cc1Cl)c1nc2cc(Cl)ccc2c(=O)[nH]1 [compound 1, ciliobrevin D]
Inhibition of dynein's basal ATPase activity (in words) (Hs-dynein 1 [9]): does not

SMILES: N#Cc1c(C2(c3ccc(Cl)cc3)CC2)nn2c1[nH]c(=O)c1cc(I)ccc12 [compound 2, dynapyrazole-A]
IC50 (Hs-dynein 1 [10]): ~10 µM
